Series [1] deals with CYP2D6 (Homo sapiens, UniProt P10635). The experiment in a line: Inhibition of CYP2D6 (unknown origin) at 10 uM relative to control. Format: ADME.
The test system of series [2] is Rattus norvegicus. The experiment in a line: Cardiotoxicity in Sprague-Dawley rat assessed as increase in heart beat rate at 3 mg/kg, iv after 30 mins (reference value: 1.8 +/- 0.9%). The format is toxicity, organism-based. Conditions: in vivo, 0.5 h.
Series [3] concerns Rattus norvegicus. The experiment in a line: Cardiotoxicity in Sprague-Dawley rat assessed as increase in mean blood pressure at 3 mg/kg, iv after 30 mins (reference value: 1 +/- 0.5%). Conditions: in vivo, 0.5 h. The format is toxicity, organism-based.
Series [4] concerns Rattus norvegicus. Briefly: Cardiotoxicity in Sprague-Dawley rat assessed as decrease in mean blood pressure at 3 mg/kg, iv after 30 mins (reference value: 5.4 +/- 1.9%). On the set-up: scale not given: the % may be the effect or the level left. Conditions: in vivo, 0.5 h. The format is toxicity, organism-based.
Series [5] addresses T1, Alpha-1A adrenergic receptor (Homo sapiens, UniProt P35348).
T1 sequence (P35348 whole entry): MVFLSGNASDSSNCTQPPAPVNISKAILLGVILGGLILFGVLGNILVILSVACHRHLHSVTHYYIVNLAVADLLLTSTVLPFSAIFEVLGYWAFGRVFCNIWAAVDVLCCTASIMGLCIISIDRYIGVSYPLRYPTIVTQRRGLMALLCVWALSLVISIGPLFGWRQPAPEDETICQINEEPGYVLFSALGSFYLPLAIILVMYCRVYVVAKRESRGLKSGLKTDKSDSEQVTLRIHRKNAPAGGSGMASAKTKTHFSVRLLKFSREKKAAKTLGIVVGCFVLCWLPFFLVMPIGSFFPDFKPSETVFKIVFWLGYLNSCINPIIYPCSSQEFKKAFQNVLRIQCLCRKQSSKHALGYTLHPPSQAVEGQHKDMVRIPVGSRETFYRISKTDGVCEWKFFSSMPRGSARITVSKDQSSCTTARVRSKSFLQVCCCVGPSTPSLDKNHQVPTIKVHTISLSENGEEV
Briefly: Intrinsic activity at recombinant human alpha1A adrenergic receptor expressed in HEK293 cells assessed as intercellular Ca mobilization by Fura-2AM dye-based fluorescence assay relative to norepinephrine. Format: cell-based. Conditions: read-out: Intrinsic activity.

The species entered for series [6] is Homo sapiens. The experiment in a line: Selectivity ratio of EC50 for recombinant human alpha1A adrenergic receptor to EC50 for recombinant human beta3 adrenergic receptor.
A short description of series [7]: Intrinsic clearance in human liver microsomes at 1 uM in presence of NADPH by LC-MS/MS analysis. Format: ADME, microsome. Conditions: […]. Put shortly:
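Pooled mixed-gender human liver microsomes (0.5 mg/mL) in 100 mM potassium phosphate pH 7.4 with NADPH-regenerating mix plus UDP-GA, test compound 1 µM, 15 min at 37 °C. Acetonitrile stop, LC-MS/MS. k from the remaining fraction. CLint,u is scaled with 48.8 mg protein/g liver and 25.7 g liver/kg, and corrected by fu from equilibrium dialysis (1 µM, 0.5 mg/mL, 6 h, 37 °C).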

Series [8] can be described thus: Intrinsic clearance in Sprague-Dawley rat liver microsomes at 0.5 uM in presence of NADPH by LC-MS/MS analysis. Format: ADME, microsome. Conditions: […]. In short, it runs like this: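 Pooled male Sprague-Dawley rat liver microsomes (0.5 mg/mL final) in 100 mM Tris-HCl pH 7.4 with NADPH-regenerating mix plus UDP-GA, test compound 0.5 µM, 20 min at 37 °C. Acetonitrile stop, LC-MS/MS. CLint,u is scaled with 44.8 mg protein/g liver and 40.0 g liver/kg, and corrected by fu from ultracentrifugation (160,000g, 16 h, 37 °C).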

In series [9] the target is T2, Beta-3 adrenergic receptor (Homo sapiens, UniProt P13945). Briefly: Agonist activity at recombinant human beta3 adrenergic receptor expressed in CHO cells assessed as accumulation of cyclic AMP after 30 mins. The format is cell-based.
Target sequence in this assay (P13945 whole entry): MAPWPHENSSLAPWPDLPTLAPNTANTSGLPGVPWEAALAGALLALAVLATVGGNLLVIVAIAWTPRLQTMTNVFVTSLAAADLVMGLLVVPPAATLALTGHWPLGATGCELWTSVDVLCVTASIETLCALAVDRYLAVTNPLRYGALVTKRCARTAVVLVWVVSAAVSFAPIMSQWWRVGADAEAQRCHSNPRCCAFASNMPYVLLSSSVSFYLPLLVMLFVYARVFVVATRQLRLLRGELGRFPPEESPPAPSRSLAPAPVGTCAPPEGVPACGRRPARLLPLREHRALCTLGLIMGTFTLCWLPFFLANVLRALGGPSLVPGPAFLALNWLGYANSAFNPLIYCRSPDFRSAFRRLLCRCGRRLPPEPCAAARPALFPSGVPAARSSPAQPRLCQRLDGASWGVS
The target in series [10] is T2, Beta-3 adrenergic receptor. Briefly: Intrinsic activity at recombinant human beta3 adrenergic receptor expressed in CHO cells assessed as accumulation of cyclic AMP after 30 mins relative to isoproterenol. Format: cell-based.
Target sequence in this assay (P13945 whole entry, looked up): as the sequence (P13945 whole entry) above
For series [11], the target named is T1, Alpha-1A adrenergic receptor. Briefly: Agonist activity at recombinant human alpha1A adrenergic receptor expressed in HEK293 cells assessed as intercellular Ca mobilization by Fura-2AM dye-based fluorescence assay. The format is cell-based.
Series [12] is described as follows: Solubility of the compound at pH 1.2 buffer solution after 18 hrs by HPLC analysis. The format is physicochemical.
The nature of series [13]: Solubility of the compound at pH 6.8 buffer solution after 18 hrs by HPLC analysis. The format is physicochemical.
Series [14] can be described thus: Cmax in Sprague-Dawley rat at 5 mg/kg, po by LC-MS/MS analysis. Format: ADME, organism-based. To be noted: in vivo. On the set-up: dose 5 mg/kg, route oral. Put shortly:
(§1)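 Male Sprague-Dawley rats (n = 2 or 3) dosed orally at 5 mg/kg in saline or water (5 mL/kg). Blood taken from the subclavian vein at 0.5, 1, 2, 4, 6 and 8 h; plasma separated by centrifugation, stored at -20 °C, and drug levels measured by LC-MS/MS. Values are mean ± SD (n = 3) or the average of two experiments.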

The nature of series [15]: AUC in Sprague-Dawley rat at 5 mg/kg, po by LC-MS/MS analysis. The format is ADME, organism-based. Conditions: in vivo. In short, it runs like this: as §1
A short description of series [16]: Half life in Sprague-Dawley rat at 5 mg/kg, po by LC-MS/MS analysis. Format: ADME, organism-based. Conditions: in vivo. Put shortly: as §1
A short description of series [17]: Membrane permeability in MDCK cells at 50 uM after 60 mins by LC-MS/MS analysis. Format: ADME, cell-based, Canis lupus familiaris. Conditions: dog, read-out: permeability.
Series [18] deals with T3, Beta-1 adrenergic receptor (Homo sapiens, UniProt P08588). Briefly: Intrinsic activity at recombinant human beta1 adrenergic receptor assessed as accumulation of cyclic AMP after 30 mins relative to isoproterenol. Conditions: 0.5 h.
T3 sequence (P08588 whole entry): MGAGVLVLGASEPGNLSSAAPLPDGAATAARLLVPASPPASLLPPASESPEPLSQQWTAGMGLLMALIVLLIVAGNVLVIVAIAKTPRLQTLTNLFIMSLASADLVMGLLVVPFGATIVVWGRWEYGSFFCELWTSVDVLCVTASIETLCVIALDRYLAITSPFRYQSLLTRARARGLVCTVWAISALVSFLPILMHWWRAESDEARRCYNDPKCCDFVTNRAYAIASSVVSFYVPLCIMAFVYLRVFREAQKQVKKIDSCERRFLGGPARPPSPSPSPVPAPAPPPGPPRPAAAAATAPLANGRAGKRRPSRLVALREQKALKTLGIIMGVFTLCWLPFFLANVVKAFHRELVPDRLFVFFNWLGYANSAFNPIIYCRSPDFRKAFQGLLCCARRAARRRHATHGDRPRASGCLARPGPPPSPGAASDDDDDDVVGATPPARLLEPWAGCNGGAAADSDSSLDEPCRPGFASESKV
The target in series [19] is T4, Beta-2 adrenergic receptor (Homo sapiens, UniProt P07550). The experiment in a line: Intrinsic activity at recombinant human beta2 adrenergic receptor assessed as accumulation of cyclic AMP after 30 mins relative to isoproterenol.
T4 sequence (P07550 whole entry): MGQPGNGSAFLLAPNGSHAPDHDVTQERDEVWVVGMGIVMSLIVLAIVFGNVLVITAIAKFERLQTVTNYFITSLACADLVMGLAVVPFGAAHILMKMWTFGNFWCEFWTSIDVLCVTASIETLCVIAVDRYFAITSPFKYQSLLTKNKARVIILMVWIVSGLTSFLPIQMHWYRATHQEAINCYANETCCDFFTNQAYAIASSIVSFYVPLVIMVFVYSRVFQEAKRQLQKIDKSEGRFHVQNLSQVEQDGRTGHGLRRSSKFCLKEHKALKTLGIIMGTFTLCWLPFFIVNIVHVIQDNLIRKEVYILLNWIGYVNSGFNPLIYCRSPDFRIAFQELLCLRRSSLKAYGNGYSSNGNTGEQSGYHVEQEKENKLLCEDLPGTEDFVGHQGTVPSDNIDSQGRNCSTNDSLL
Series [20] deals with T3, Beta-1 adrenergic receptor. Briefly: Agonist activity at recombinant human beta1 adrenergic receptor expressed in CHO cells assessed as accumulation of cyclic AMP after 30 mins. Format: cell-based.
Series [21] addresses T4, Beta-2 adrenergic receptor. Briefly: Agonist activity at recombinant human beta2 adrenergic receptor expressed in CHO cells assessed as accumulation of cyclic AMP after 30 mins. Format: cell-based.
For series [22], the target named is Adrenoceptor beta 3 (Callithrix jacchus) (UniProt F6XZF4). The experiment in a line: Agonist activity at beta3 adrenergic receptor in marmoset urinary bladder smooth muscle strips assessed as induction of KCl-precontracted muscle relaxation treated every 20 mins.
Sequence of Adrenoceptor beta 3 (Callithrix jacchus) (F6XZF4 as listed by the source): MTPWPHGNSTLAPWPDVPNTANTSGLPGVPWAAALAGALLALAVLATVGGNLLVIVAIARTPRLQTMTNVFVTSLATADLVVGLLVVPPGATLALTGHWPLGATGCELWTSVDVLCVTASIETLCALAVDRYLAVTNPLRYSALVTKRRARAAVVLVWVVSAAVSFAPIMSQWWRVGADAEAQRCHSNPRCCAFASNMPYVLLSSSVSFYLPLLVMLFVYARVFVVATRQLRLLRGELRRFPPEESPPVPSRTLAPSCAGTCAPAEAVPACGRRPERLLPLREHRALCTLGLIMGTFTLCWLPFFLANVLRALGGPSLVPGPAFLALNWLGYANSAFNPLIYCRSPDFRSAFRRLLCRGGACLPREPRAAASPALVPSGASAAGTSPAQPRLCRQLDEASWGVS

Converted amounts (≈) assume the structure as drawn. The source made the active and inactive calls. The calls are words filed in the database; no cut-off is given here. Some results are limits rather than exact numbers.

Sequence of CYP2D6 (P10635 whole entry): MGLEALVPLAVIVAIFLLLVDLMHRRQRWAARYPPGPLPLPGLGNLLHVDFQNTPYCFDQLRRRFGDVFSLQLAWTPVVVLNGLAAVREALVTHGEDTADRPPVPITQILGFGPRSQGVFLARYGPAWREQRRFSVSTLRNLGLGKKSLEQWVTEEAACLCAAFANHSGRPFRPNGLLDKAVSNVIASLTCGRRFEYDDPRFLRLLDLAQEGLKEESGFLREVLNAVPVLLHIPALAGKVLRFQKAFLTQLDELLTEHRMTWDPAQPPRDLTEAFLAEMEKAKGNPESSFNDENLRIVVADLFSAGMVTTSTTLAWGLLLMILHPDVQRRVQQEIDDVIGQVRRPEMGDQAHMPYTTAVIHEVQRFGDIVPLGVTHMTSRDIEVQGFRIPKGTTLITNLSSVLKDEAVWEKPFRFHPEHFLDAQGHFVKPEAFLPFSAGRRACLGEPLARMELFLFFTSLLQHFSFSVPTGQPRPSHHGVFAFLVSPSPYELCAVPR

A word on the inhibition: it is the percentage by which the read-out fell short of the control. The molecule `Nc1nc(CC(=O)Nc2ccc(CCNC[C@H](O)c3ccccc3)cc2)cs1` [MIRABEGRON] registered an inhibition at 10 µM in series [1] of 87%. For the same molecule, the Activity came to 10% in [2], 3.5% in [3] and 38.3% in series [4].
As to `CCc1n[nH]c2cc(OCCNC[C@H](O)c3cccc(NS(C)(=O)=O)c3)ccc12`, the Emax in series [5] was found to be 31%. In addition, in series [6], the Ratio EC50 came to 61. Further, the CLint scaled at 1 µM in series [7] stood at 42 mL/min/kg. In series [8], the CLint scaled at 0.5 µM is 113 mL/min/kg.
For orientation: EC50 means the concentration that produces a half-maximal response. `Cc1n[nH]c2cc(OCCNC[C@H](O)c3cccc(NS(=O)(=O)C(C)C)c3)ccc12`: the values for the EC50 in [9] and in [11] were 70 nM and 1760 nM, respectively. Moreover, the Intrinsic activity in series [10] was 90%. For the same molecule, in series [5], the Emax worked out at 27%. Also, the Ratio EC50 in series [6] was determined as 25.
Turning to `Cc1n[nH]c2cc(OCCNC[C@H](O)c3cccc(NS(=O)(=O)C4CC4)c3)ccc12`, the values for the EC50 in series [9] and in series [11] were 43 nM and 1250 nM, respectively. Also, the Intrinsic activity in [10] stood at 72%. The Emax in [5] came to 26%. The Ratio EC50 in series [6] is 29.
As a reminder, the solubility is the concentration that dissolves in the medium under given conditions. In general, Cmax refers to the peak of the concentration-time curve. Broadly, the AUC is the area under the concentration-time curve, a measure of exposure. Usually half-life stands for the time in which the quantity being followed falls by half. `CC(C)c1n[nH]c2cc(OCCNC[C@H](O)c3cccc(NS(C)(=O)=O)c3)ccc12`: the Emax in series [5] worked out at 9.1%. Besides, in series [6], the Ratio EC50 was over 769. In addition, the CLint scaled at 1 µM in series [7] worked out at 193 mL/min/kg. The CLint scaled at 0.5 µM in series [8] was 211 mL/min/kg. Moreover, the solubility at 18 h in series [12] was 295 µM (≈ 128 µg/mL); in [13], 267 µM (≈ 115 µg/mL). For the same molecule, the Cmax in series [14] amounted to 45.2 ng/mL. Moreover, the AUC in series [15] was 200 ng·h/mL. Further, in [16], the half-life was 97.2 min. Moreover, in series [17], the Papp at 1 h, 50 µM was 4.1 ×10⁻⁶ cm/s. For the same molecule, in series [18], the Intrinsic activity came to 11.9%. In addition, the Emax at 0.5 h in series [19] was 5.6%.
On to `Cc1n[nH]c2cc(OCCNC[C@H](O)c3cccc(NS(=O)(=O)c4ccccc4)c3)ccc12`, for which the half-maximal effective concentration (EC50) in series [9] was 3.9 nM; in series [11], over 10000 nM; in series [20] it was over 10 µM; in series [21], over 10 µM. Further, the Intrinsic activity is 85% in series [10] and 10% in [18]. In addition, in series [5], the Emax is 0%. In [6], the Ratio EC50 was over 2560. Besides, in series [7], the CLint scaled at 1 µM came out at 464 mL/min/kg. For the same molecule, the solubility at 18 h in [12] was determined as 300 µM (≈ 140 µg/mL); in [13], 229 µM (≈ 107 µg/mL). Moreover, the Papp at 1 h, 50 µM in series [17] came out at 5.1 ×10⁻⁶ cm/s. In series [19], the Emax at 0.5 h amounted to 0%.
With `CCCS(=O)(=O)Nc1cccc([C@@H](O)CNCCOc2ccc3c(C)n[nH]c3c2)c1`, the EC50 came to 6.5 nM in series [9] and 163 nM in series [11]. Moreover, the Intrinsic activity in series [10] worked out at 79%. In addition, in [5], the Emax stood at 84%. In addition, the Ratio EC50 in series [6] came out at 25.
For `Cc1n[nH]c2cc(OCCNC[C@H](O)c3cccc(NS(C)(=O)=O)c3)ccc12`, in series [5], the Emax came to 71%. In addition, the Ratio EC50 in series [6] is 10. Moreover, the CLint scaled at 1 µM in [7] is under 10 mL/min/kg. The CLint scaled at 0.5 µM in series [8] is 103 mL/min/kg. Moreover, the solubility at 18 h was 285 µM (≈ 115 µg/mL) in [12] and 273 µM (≈ 110 µg/mL) in series [13]. Also, in [14], the peak level (Cmax) was 107 ng/mL. In series [15], the exposure (AUC) was 542 ng·h/mL. Besides, the Papp at 1 h, 50 µM in series [17] turned out to be 2.4 ×10⁻⁶ cm/s.
On to `CC(C)NCC(O)c1ccc(O)c(O)c1` (configuration not stated), for which the outcome in [22] was Active.
Take `Cc1n[nH]c2cc(OCCNC[C@H](O)c3cccc(NS(=O)(=O)C4CCCC4)c3)ccc12`: the EC50 in [9] is 309 nM; in series [11], over 10000 nM. Further, in [10], the Intrinsic activity came out at 58%. In series [5], the Emax is 0%. Besides, the Ratio EC50 in series [6] is over 32.
With `CS(=O)(=O)Nc1cccc([C@@H](O)CNCCOc2ccc3c(C4CCC4)n[nH]c3c2)c1`, in series [5], the Emax was 4%. Further, the Ratio EC50 in series [6] was over 151. For the same molecule, the CLint scaled at 1 µM in series [7] was found to be 463 mL/min/kg. Besides, the CLint scaled at 0.5 µM in series [8] turned out to be 641 mL/min/kg.

The values above are taken from ChEMBL document CHEMBL4049422, “Discovery of Novel Indazole Derivatives as Orally Available β3-Adrenergic Receptor Agonists Lacking Off-Target-Based Cardiovascular Side Effects” (J Med Chem, 2017).
